From PubChem BioAssay
Compounds with a hit are over-represented: about 1.3% of the library has one in this group of screens.
MT1-MMP act inh = MT1-MMP (human) activation inhibition; GFP/RFP ratio change, % at 20 µM; HT1080 RFP-PRO-GFP cells, GFP/RFP ratio fluorescence, overnight; percent of plate control window, DMSO zero; P50281; hit rate 0.061% among 360,000; AID 651647;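 active = GFP/RFP ratio change of at least 30% with cell ATP level not reduced by more than half and red fluorescence within 50% of control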
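Read-out: GFP/RFP fluorescence ratio; Test system: RFP-PRO-GFP reporter HT1080 cells; Compound dosing: single-point 20 µM compound, 1% DMSO; Times: overnight compound exposure at 37 °C.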
ANO1 block = blocks the mouse calcium-activated chloride channel TMEM16A; Q8BHY3; hit rate 1.2% among 310,000; HEK293 TMEM16A/YFP iodide influx fluorescence, ionomycin; normalized B-score (activity score, 25-100; higher = stronger inhibition) at 10 µM;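 active = ratio plate-corrected score three or more library SD toward inhibition, starting fluorescence score within five deviations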;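 note: score derived from kinetic fluorescence span divided by baseline fluorescence per well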
DAGLB inh = blocks human DAGLB lipase activity; inhibition, % at 5.17 µM; Q8NCG7; hit rate 0.059% among 340,000; HEK293T DAGLB membrane lysate, EnzChek fluorogenic substrate; in the data active = inhibition above about 34%
Target sequence (Q8NCG7 whole entry, looked up): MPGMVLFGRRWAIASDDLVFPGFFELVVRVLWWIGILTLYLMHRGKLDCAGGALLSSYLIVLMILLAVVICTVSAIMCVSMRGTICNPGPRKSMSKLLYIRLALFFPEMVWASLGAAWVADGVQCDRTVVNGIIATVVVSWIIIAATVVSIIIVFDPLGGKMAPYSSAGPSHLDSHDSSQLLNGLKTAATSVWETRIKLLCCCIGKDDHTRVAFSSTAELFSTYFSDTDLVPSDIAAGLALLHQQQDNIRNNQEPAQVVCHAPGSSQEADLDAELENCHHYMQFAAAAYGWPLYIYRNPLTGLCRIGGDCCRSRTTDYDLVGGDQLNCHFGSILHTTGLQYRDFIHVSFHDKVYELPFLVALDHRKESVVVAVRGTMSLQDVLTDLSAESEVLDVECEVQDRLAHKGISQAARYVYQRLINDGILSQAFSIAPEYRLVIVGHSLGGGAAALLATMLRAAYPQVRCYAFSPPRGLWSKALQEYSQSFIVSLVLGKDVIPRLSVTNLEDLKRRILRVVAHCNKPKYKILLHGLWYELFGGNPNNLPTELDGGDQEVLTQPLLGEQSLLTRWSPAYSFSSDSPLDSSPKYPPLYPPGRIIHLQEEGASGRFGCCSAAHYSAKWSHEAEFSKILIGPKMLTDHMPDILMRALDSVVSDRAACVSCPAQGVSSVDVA
TMEM16A act = activates or potentiates the mouse TMEM16A chloride channel | B-score at 10 µM | hit rate 0.3% among 340,000 | HEK293 TMEM16A/YFP-H148Q/I152L, iodide quench fluorescence; stronger effect = lower value | Q8BHY3;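 active = fluorescence-ratio B-score plate-corrected deviation score at least 3 library SD below zero, with starting fluorescence score within 5 deviations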;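 note: channel opened by trigger with iodide after compound preincubation; score built on the fluorescence ratio of max minus min over baseline; more negative score means more quench and so TMEM16A activation or potentiation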
TMEM16A reconf = reconfirmed blocker of mouse TMEM16A calcium-activated chloride channel; shares compounds with ANO1 block; HEK293 TMEM16A/YFP-H148Q, iodide quench fluorescence; ionomycin added to raise cell calcium; inhibition, % at 10 µM; hit rate 39% among 2,300; AID 652189;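 active = mean duplicate percent inhibition, scaled so buffer wells are 0 and the reference blocker 100, over three buffer SD above buffer mean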
TMEM16A Ca cntr = calcium mobilization counter-screen hit for TMEM16A inhibitor series; shares compounds with ANO1 block; TMEM16A/YFP HEK293, Fluo4 calcium mobilization; calcium response (% of ionomycin), % at 10 µM; hit rate 2% among 2,300;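 active = duplicate-averaged calcium signal over 20% of the ionomycin maximum, relative to buffer baseline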;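 note: each well's signal is peak minus trough fluorescence divided by its pre-addition baseline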
Parental YFP cnt = acts in parental YFP-HEK293 cells lacking TMEM16A, counter-screen. iodide YFP quench, ionomycin. AID 652233. YFP ratio F(max-min)/F0 at 10 µM. 2,300 tested, under 10 active. shares compounds with ANO1 block;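 active = yellow fluorescent protein signal ratio exceeding the buffer control mean by over 5 SD of those controls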;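 note: ratio is mean of duplicate wells from kinetic YFP trace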
ClC-1 rat inh = blocks the rat ClC-1 voltage-dependent chloride channel; shares compounds with ANO1 block; CHO ClC-1-YFP, iodide influx fluorescence quench; iodide control reads 0, buffer control 100; ratio percent, % at 10 µM; 2,300 tested, under 10 active; AID 652236;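 active = duplicate-mean ratio percent above the mean of iodide-only control wells, which defines zero, plus 5 of their SD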;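 note: higher percent means stronger block of ClC-1 iodide influx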
Large screens that a line does not name were inactive (follow-up assays come after a bar, where shown).

Cc1nc(-c2ccc(S(=O)(=O)Nc3ccc(Br)cc3Cl)s2)cs1	ANO1 block 100 | TMEM16A reconf 34% | TMEM16A Ca cntr inactive | Parental YFP cnt inactive | ClC-1 rat inh inactive
O=C(CC(Cc1ccccc1)c1ccco1)NC1CCCCC1 (stereo not given)	none (no result: MT1-MMP act inh) | TMEM16A reconf inactive | TMEM16A Ca cntr inactive | Parental YFP cnt inactive | ClC-1 rat inh inactive
Fc1ccc(NC(=S)NNc2ncc(C(F)(F)F)cc2Cl)c(F)c1	ANO1 block 25 | TMEM16A reconf 30.0% | TMEM16A Ca cntr inactive | Parental YFP cnt inactive | ClC-1 rat inh inactive
CC(=O)Nc1ccc(S(=O)(=O)NC(CC(=O)O)c2ccc(C)cc2)cc1 (stereo not given)	none
CC(Oc1ccccc1F)c1nnc(SCC(=O)Nc2ccc(N3CCOCC3)cc2)o1 (stereo not given)	none (no result: ANO1 block)
O=C(COc1ccc(-c2nnco2)cc1)NCc1ccccc1Cl	none
O=C(CSc1nnc(-c2ccncc2)n1Cc1ccco1)Nc1ccccc1Cl	none (no result: TMEM16A act)
CCOC(=O)C1=CCC(c2cc3ccccc3[nH]2)NC1 (stereo not given)	none (no result: ANO1 block, DAGLB inh, TMEM16A act)
Cc1ccc(-n2c(C)cc(C(=O)COc3c(CO)cc(F)cc3CO)c2C)cc1C	ANO1 block 25 | TMEM16A reconf 32% | TMEM16A Ca cntr inactive | Parental YFP cnt inactive | ClC-1 rat inh inactive
CCOC(=O)c1ccccc1N/C=C/C(=O)c1ccccc1	ANO1 block 100 | TMEM16A reconf inactive | TMEM16A Ca cntr inactive | Parental YFP cnt inactive | ClC-1 rat inh inactive
CCC(=O)Oc1ccc(C/C(=N\O)c2ccc(O)cc2O)o1	ANO1 block 25 | TMEM16A reconf 24% | TMEM16A Ca cntr inactive | Parental YFP cnt inactive | ClC-1 rat inh inactive
O=C(NCc1cccc(C(F)(F)F)c1)C1C(=O)Nc2ccccc2C(=O)N1C1CCCC1 (stereo not given)	none (no result: ANO1 block, DAGLB inh, TMEM16A act)
CCOC(=O)C1=C(C)NC2=C(C(=O)C(C(=O)OC)C(C)C2)C1c1ccc(OC)c(O)c1 (stereo not given)	ANO1 block 25 | TMEM16A reconf inactive | TMEM16A Ca cntr inactive | Parental YFP cnt inactive | ClC-1 rat inh inactive
O=C1CCN(Cc2cccnc2)CCN1[C@H](CO)c1ccccc1	none
CSc1ccccc1-c1nnc(-c2ccc(C)cc2)o1	ANO1 block 25 | TMEM16A reconf inactive | TMEM16A Ca cntr inactive | Parental YFP cnt inactive | ClC-1 rat inh inactive
Cc1ccc(C(=O)CSc2nc(C(C)C)nc3ccccc23)cc1	ANO1 block 100 | TMEM16A reconf inactive | TMEM16A Ca cntr inactive | Parental YFP cnt inactive | ClC-1 rat inh inactive
O=c1c2ccccc2nnn1Cc1ccc(Br)cc1	none
CC1(C)CC(=O)C2=C(C1)OC1=C(C(=O)CC(C)(C)C1)C2c1ccc(O)cc1O	none | TMEM16A reconf inactive | TMEM16A Ca cntr inactive | Parental YFP cnt inactive | ClC-1 rat inh inactive
Cc1ccc2[nH]c3c(N4CCN(Cc5ccccc5)CC4)ncnc3c2c1	ANO1 block 100 | TMEM16A reconf 38% | TMEM16A Ca cntr inactive | Parental YFP cnt inactive | ClC-1 rat inh inactive
C=C(c1ccc(O)cc1)c1ccc(O)cc1	ANO1 block 100 | TMEM16A reconf 24% | TMEM16A Ca cntr inactive | Parental YFP cnt inactive | ClC-1 rat inh inactive
CC(=O)Nc1ccc(-c2ccnc3c2CC(C)(C(=O)Nc2ccc4c(c2)OCO4)O3)cc1 (stereo not given)	none (no result: ANO1 block, DAGLB inh, TMEM16A act)
CCc1cc(-c2[nH]ncc2-c2nc3ccccc3n2C)c(O)cc1O	none
CSc1ccc(CN(C)C(=O)c2ccc(S(=O)(=O)Nc3ccccc3)cc2)cc1	ANO1 block 25 | TMEM16A reconf inactive | TMEM16A Ca cntr inactive | Parental YFP cnt inactive | ClC-1 rat inh inactive
Clc1c(Cl)c(Cl)c2n[nH]nc2c1Cl	ANO1 block 100 | TMEM16A reconf 44% | TMEM16A Ca cntr inactive | Parental YFP cnt inactive | ClC-1 rat inh inactive
CCOC(=O)N1CCN(Cc2nc(N)nc(Nc3ccc(Oc4ccccc4)cc3)n2)CC1	ANO1 block 25 | TMEM16A reconf 17% | TMEM16A Ca cntr inactive | Parental YFP cnt inactive | ClC-1 rat inh inactive
